In ChEMBL document CHEMBL1154962, “Novel 6-N-arylcarboxamidopyrazolo[4,3-d]pyrimidin-7-one derivatives as potential anti-cancer agents” (2010):

Legend:
Assay type in all cases: functional
HT-29 [1] = assay: Cytotoxicity against human HT-29 cells at 100 uM after 2 days by sulforhodamine B assay; conditions: HT-29, 48 h
In short: (§1)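 Five human cancer lines (HT-29, DU-145, A-549, SK-MEL-2, SK-OV-3) seeded at 3–7 × 10³ cells/well; compounds at 100 µM added in duplicate; 37 °C, 5% CO₂, two days. Fixed with formalin, SRB stained, washed with 1% acetic acid, dye solubilized in 10 mM unbuffered Tris base; OD at 520 nm. Read-out is % inhibition.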

DU-145 [2] = assay: Cytotoxicity against human DU145 cells at 100 uM after 2 days by sulforhodamine B assay; conditions: DU-145, 48 h; in short: as §1
DU-145 [3] = assay: Growth inhibition of human DU145 cells after 2 days by MTT assay; conditions: DU-145, 48 h
In short: (§2)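 HT-29 and DU-145 cells seeded at 5 × 10⁴ cells/mL; serial concentrations added in duplicate; 37 °C, 5% CO₂, two days. MTT dye (Cell Titer96) for up to 4 h at 37 °C, then solubilization/stop mix overnight at room temperature; OD at 570 nm. GI₅₀ = concentration giving 50% growth inhibition; mean ± SEM of three or more experiments; doxorubicin as internal standard.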

HT-29 [4] = assay: Growth inhibition of human HT-29 cells after 2 days by MTT assay; conditions: HT-29, 48 h; in short: as §2
SK-MEL-2 = assay: Cytotoxicity against human SK-MEL-2 cells at 100 uM after 2 days by sulforhodamine B assay; conditions: SK-MEL-2, 48 h; in short: as §1
SK-OV-3 = assay: Cytotoxicity against human SKOV3 cells at 100 uM after 2 days by sulforhodamine B assay; conditions: SK-OV-3, 48 h; in short: as §1
A549 = assay: Cytotoxicity against human A549 cells at 100 uM after 2 days by sulforhodamine B assay; conditions: A549, 48 h; in short: as §1

Compound	inhibition at 100 µM (HT-29 [1])	inhibition at 100 µM (DU-145 [2])	GI50 (DU-145 [3])	GI50 (HT-29 [4])	inhibition at 100 µM (SK-MEL-2)	inhibition at 100 µM (SK-OV-3)	inhibition at 100 µM (A549)
COc1cccc2c1C(=O)c1c(O)c3c(c(O)c1C2=O)C[C@@](O)(C(=O)CO)C[C@@H]3O[C@H]1C[C@H](N)[C@H](O)[C@H](C)O1 [DOXORUBICIN]	60.9%	62.8%	0.35 µM	0.85 µM	–	–	–
CC(C)(C)c1ccc(C(=O)Nn2c(CC3CCCCC3)nc3c(-c4ccc(Cl)cc4)n[nH]c3c2=O)cc1	72.3%	65.2%	> 100 µM	1.06 µM	–	–	–
COc1cccc(-c2nc3c(-c4cccc(Cl)c4)n[nH]c3c(=O)n2NC(=O)c2ccccc2)c1	91%	93.5%	–	–	81.9%	–	–
CC(C)Cc1n[nH]c2c(=O)n(NC(=O)c3ccncc3)c(-c3cccc([N+](=O)[O-])c3)nc12	–	55.3%	–	–	38.7%	35.8%	–
CCCc1n[nH]c2c(=O)n(NC(=O)c3ccncc3)c(-c3cccc(OC)c3)nc12	0.07%	4.04%	–	–	11.4%	4.04%	11.2%
O=C(Nn1c(-c2cccc([N+](=O)[O-])c2)nc2c(-c3ccc(Cl)cc3)n[nH]c2c1=O)c1cccnc1	15.1%	31%	–	–	16.3%	30.2%	19.7%
CC(C)(C)c1ccc(C(=O)Nn2c(CCC3CCCC3)nc3c(-c4ccc(Cl)cc4)n[nH]c3c2=O)cc1	76.8%	64.2%	21.5 µM	20.6 µM	–	–	–
O=C(Nn1c(-c2cccc([N+](=O)[O-])c2)nc2c(-c3ccc(F)cc3)n[nH]c2c1=O)c1cccnc1	24.7%	24.9%	–	–	24.5%	19.3%	28.8%
COc1cccc(-c2nc3c(-c4ccc(Cl)cc4)n[nH]c3c(=O)n2NC(=O)c2ccccc2)c1	87.3%	94.1%	17.9 µM	20.4 µM	84.9%	81.7%	81.8%
O=C(Nn1c(-c2cccc([N+](=O)[O-])c2)nc2c(-c3cccs3)n[nH]c2c1=O)c1cccnc1	3.9%	32.8%	–	–	3.26%	–	10.2%
COc1cccc(Cc2nc3c(-c4ccc(Cl)cc4)n[nH]c3c(=O)n2NC(=O)c2ccccc2)c1	89.3%	93.2%	44.9 µM	22.1 µM	–	–	–
O=C(Nn1c(-c2cccc([N+](=O)[O-])c2)nc2c(-c3ccc(Cl)cc3)n[nH]c2c1=O)c1ccccc1	87.8%	94.2%	17.1 µM	18.4 µM	89%	86.8%	88.6%
CCCc1n[nH]c2c(=O)n(NC(=O)c3ccncc3)c(-c3cccc([N+](=O)[O-])c3)nc12	-0.83%	15.1%	–	–	14.2%	15.1%	9.95%
O=C(Nn1c(-c2ccccc2)nc2c(-c3ccc(Cl)cc3)n[nH]c2c1=O)c1ccccc1	92%	90.2%	20.1 µM	20.6 µM	–	–	–
O=C(Nn1c(-c2cccc([N+](=O)[O-])c2)nc2c(-c3ccco3)n[nH]c2c1=O)c1cccnc1	11.7%	1.66%	–	–	19.2%	-0.61%	1.51%
CCCc1nc2c(-c3ccc(Cl)cc3)n[nH]c2c(=O)n1NC(=O)Cc1ccccc1	91.4%	89.7%	16 µM	15.2 µM	–	–	–
COc1cccc(-c2nc3c(-c4ccc(Cl)cc4)n[nH]c3c(=O)n2NC(=O)c2ccncc2)c1	46%	54.4%	–	–	39.6%	42.5%	46%
COc1cccc(-c2nc3c(-c4ccc(C5CCNCC5)cc4)n[nH]c3c(=O)n2NC(=O)c2ccncc2)c1	28.1%	37%	–	–	23.4%	18.2%	32.4%
CCCc1nc2c(-c3ccc(Cl)cc3)n[nH]c2c(=O)n1NC(=O)c1ccccc1	91.1%	89.4%	29.2 µM	9.26 µM	–	–	–
O=C(Nn1c(CCc2ccccc2)nc2c(-c3ccc(Cl)cc3)n[nH]c2c1=O)c1ccccc1	86.5%	85.6%	86.7 µM	23.4 µM	–	–	–
COc1cccc(-c2nc3c(-c4ccco4)n[nH]c3c(=O)n2NC(=O)c2ccccc2)c1	49.8%	50.5%	–	–	43.2%	35.2%	53.8%
COc1cccc(-c2nc3c(-c4ccco4)n[nH]c3c(=O)n2NC(=O)c2cccnc2)c1	12.8%	30.1%	–	–	34.1%	25%	14.9%
O=C(Nn1c(-c2cccc([N+](=O)[O-])c2)nc2c(-c3ccc(F)cc3)n[nH]c2c1=O)c1ccccc1	92%	90.8%	–	–	88.5%	77.7%	80.7%
O=C(Nn1c(-c2cccc([N+](=O)[O-])c2)nc2c(-c3cccc(Cl)c3)n[nH]c2c1=O)c1ccccc1	89.8%	93.8%	–	–	78.2%	–	–
CCCc1n[nH]c2c(=O)n(NC(=O)c3ccccc3)c(-c3cccc(OC)c3)nc12	6.27%	23.6%	–	–	16.7%	9.96%	20.7%
O=C(Nn1c(-c2cccc([N+](=O)[O-])c2)nc2c(CCc3ccccc3)n[nH]c2c1=O)c1cccnc1	20.1%	22.5%	–	–	28.5%	30.1%	19%
CCCc1n[nH]c2c(=O)n(NC(=O)c3ccccc3)c(-c3cccc([N+](=O)[O-])c3)nc12	18.7%	27.8%	–	–	22.9%	28.8%	33.2%
O=C(Nn1c(-c2cccc([N+](=O)[O-])c2)nc2c(CCc3ccccc3)n[nH]c2c1=O)c1ccccc1	89.7%	92.5%	–	–	92%	–	73.9%
O=C(Nn1c(-c2cccc([N+](=O)[O-])c2)nc2c(-c3ccco3)n[nH]c2c1=O)c1ccccc1	21.2%	16.1%	–	–	23%	17.9%	18.7%
O=C(Nn1c(CCC2CCCC2)nc2c(-c3ccc(Cl)cc3)n[nH]c2c1=O)c1ccccc1	87.3%	89.6%	10.2 µM	1.8 µM	–	–	–
